Source: ChEMBL document CHEMBL5724801, “EUbOPEN Chemogenomics Library - Multiplex” (2024)
Where “and” joins values, the source holds several entries; their conditions need not be identical. Equal entries are not always repeated.

Tested on: Fibroblast
Experiment: Multiplex assay against human fibroblast
Assay type: toxicity, cell-based
Procedure, shortened: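 Live cells were stained at seeding with Hoechst33342, BioTracker Green Microtubule Cytoskeleton Dye, MitoTracker Red and Annexin V Alexa Fluor 680, then imaged on a CQ1 microscope at 37°C and 5% CO2 after compound addition. CellPathfinder machine-learning gating split cells into Hoechst high-intensity objects or normal cells. Normal cells were split into healthy, pyknosed or fragmented nuclei, and pyknosed cells into mitotic or apoptotic. Tubulin, mitochondrial-mass and membrane-permeability phenotypes are per cents of healthy-nucleus cells.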

[1] = 12 h, 1 µM, compound concentration 1 uM
[2] = 12 h, 10 µM, compound concentration 10 uM
[3] = 24 h, 1 µM, compound concentration 1 uM
[4] = 24 h, 10 µM, compound concentration 10 uM
[5] = 48 h, 1 µM, compound concentration 1 uM
[6] = 48 h, 10 µM, compound concentration 10 uM

CN1CCN2c3ccccc3Cc3ccccc3C2C1.Cl (stereo not given) [MIANSERIN HYDROCHLORIDE]
Population Apoptotic (%) [1]: 55% and 38%
Population Fragmented Nuclei (%) [1]: 28% and 27%
Population Healthy Nuclei (%) [1]: 56% and 50%
Population Hoechst High Intensity Objects (%) [1]: 2% and 4%
Population Mitochondria Different-Phenotype (%) [1]: 0% and 5%
Population Mitotic Cells (%) [1]: 45% and 61%
Population Normal (%) [1]: 97% and 95%
Population Pyknosed Nuclei (%) [1]: 14% and 22%
Population Tubulin-Different-Phenotype (%) [1]: 31% and 56%
Total Cell Count [1]: 138 and 119
Population Apoptotic (%) [2]: 55% and 33%
Population Fragmented Nuclei (%) [2]: 15% and 24%
Population Healthy Nuclei (%) [2]: 68% and 48%
Population Hoechst High Intensity Objects (%) [2]: 5% and 6%
Population Membrane Permeable-Phenotype (%) [2]: 1% and 3%
Population Mitochondria Different-Phenotype (%) [2]: 3% and 7%
Population Mitotic Cells (%) [2]: 44% and 66%
Population Normal (%) [2]: 94% and 93%
Population Pyknosed Nuclei (%) [2]: 15% and 27%
Population Tubulin-Different-Phenotype (%) [2]: 14% and 40%
Total Cell Count [2]: 126 and 116
Population Apoptotic (%) [3]: 52% and 36%
Population Fragmented Nuclei (%) [3]: 32% and 30%
Population Healthy Nuclei (%) [3]: 55% and 50%
Population Hoechst High Intensity Objects (%) [3]: 2% and 3%
Population Membrane Permeable-Phenotype (%) [3]: 0% and 6%
Population Mitochondria Different-Phenotype (%) [3]: 2% and 1%
Population Mitotic Cells (%) [3]: 47% and 63%
Population Normal (%) [3]: 97% and 96%
Population Pyknosed Nuclei (%) [3]: 12% and 19%
Population Tubulin-Different-Phenotype (%) [3]: 29% and 53%
Total Cell Count [3]: 143 and 119
Population Apoptotic (%) [4]: 61% and 48%
Population Fragmented Nuclei (%) [4]: 14% and 31%
Population Healthy Nuclei (%) [4]: 73% and 47%
Population Hoechst High Intensity Objects (%) [4]: 5% and 4%
Population Membrane Permeable-Phenotype (%) [4]: 0% and 10%
Population Mitochondria Different-Phenotype (%) [4]: 1% and 5%
Population Mitotic Cells (%) [4]: 38% and 52%
Population Normal (%) [4]: 95%
Population Pyknosed Nuclei (%) [4]: 11% and 20%
Total Cell Count [4]: 120 and 127
Population Apoptotic (%) [5]: 78% and 46%
Population Fragmented Nuclei (%) [5]: 35% and 36%
Population Healthy Nuclei (%) [5]: 55% and 51%
Population Hoechst High Intensity Objects (%) [5]: 2% and 3%
Population Membrane Permeable-Phenotype (%) [5]: 0% and 3%
Population Mitochondria Different-Phenotype (%) [5]: 2% and 10%
Population Mitotic Cells (%) [5]: 21% and 53%
Population Normal (%) [5]: 97% and 96%
Population Pyknosed Nuclei (%) [5]: 9% and 11%
Population Tubulin-Different-Phenotype (%) [5]: 35% and 50%
Total Cell Count [5]: 151 and 116
Population Apoptotic (%) [6]: 57% and 38%
Population Fragmented Nuclei (%) [6]: 15% and 29%
Population Healthy Nuclei (%) [6]: 71% and 55%
Population Hoechst High Intensity Objects (%) [6]: 5% and 3%
Population Membrane Permeable-Phenotype (%) [6]: 0% and 10%
Population Mitochondria Different-Phenotype (%) [6]: 2% and 1%
Population Mitotic Cells (%) [6]: 42% and 61%
Population Normal (%) [6]: 94% and 96%
Population Pyknosed Nuclei (%) [6]: 12% and 14%
Population Tubulin-Different-Phenotype (%) [6]: 16% and 37%
Total Cell Count [6]: 115 and 125

CCNC1(C(N)=O)CCN(c2ncnc3c2nc(-c2ccccc2Cl)n3-c2ccc(Cl)cc2)CC1 [OTENABANT]
Population Apoptotic (%) [1]: 26% and 37%
Population Fragmented Nuclei (%) [1]: 19% and 25%
Population Healthy Nuclei (%) [1]: 63% and 48%
Population Hoechst High Intensity Objects (%) [1]: 6% and 2%
Population Membrane Permeable-Phenotype (%) [1]: 1% and 6%
Population Mitochondria Different-Phenotype (%) [1]: 7% and 10%
Population Mitotic Cells (%) [1]: 73% and 62%
Population Normal (%) [1]: 93% and 97%
Population Pyknosed Nuclei (%) [1]: 17% and 26%
Population Tubulin-Different-Phenotype (%) [1]: 44% and 50%
Total Cell Count [1]: 161 and 156
Population Apoptotic (%) [2]: 57% and 40%
Population Fragmented Nuclei (%) [2]: 22% and 30%
Population Healthy Nuclei (%) [2]: 64% and 48%
Population Hoechst High Intensity Objects (%) [2]: 4% and 3%
Population Membrane Permeable-Phenotype (%) [2]: 0% and 12%
Population Mitochondria Different-Phenotype (%) [2]: 16% and 18%
Population Mitotic Cells (%) [2]: 42% and 59%
Population Normal (%) [2]: 95% and 96%
Population Pyknosed Nuclei (%) [2]: 12% and 21%
Population Tubulin-Different-Phenotype (%) [2]: 90% and 87%
Total Cell Count [2]: 170 and 216
Population Apoptotic (%) [3]: 26% and 34%
Population Fragmented Nuclei (%) [3]: 17% and 27%
Population Healthy Nuclei (%) [3]: 66% and 43%
Population Hoechst High Intensity Objects (%) [3]: 4% and 5%
Population Membrane Permeable-Phenotype (%) [3]: 0% and 9%
Population Mitochondria Different-Phenotype (%) [3]: 8% and 14%
Population Mitotic Cells (%) [3]: 73% and 65%
Population Normal (%) [3]: 95% and 94%
Population Pyknosed Nuclei (%) [3]: 15% and 29%
Population Tubulin-Different-Phenotype (%) [3]: 44% and 57%
Total Cell Count [3]: 154 and 155
Population Apoptotic (%) [4]: 54%
Population Fragmented Nuclei (%) [4]: 22% and 37%
Population Healthy Nuclei (%) [4]: 64% and 48%
Population Hoechst High Intensity Objects (%) [4]: 2% and 5%
Population Membrane Permeable-Phenotype (%) [4]: 0% and 7%
Population Mitochondria Different-Phenotype (%) [4]: 37% and 30%
Population Mitotic Cells (%) [4]: 45%
Population Normal (%) [4]: 97% and 94%
Population Pyknosed Nuclei (%) [4]: 12% and 13%
Population Tubulin-Different-Phenotype (%) [4]: 96% and 88%
Total Cell Count [4]: 174 and 235
Population Apoptotic (%) [5]: 68% and 59%
Population Fragmented Nuclei (%) [5]: 18% and 33%
Population Healthy Nuclei (%) [5]: 69% and 42%
Population Hoechst High Intensity Objects (%) [5]: 8% and 5%
Population Membrane Permeable-Phenotype (%) [5]: 0% and 13%
Population Mitotic Cells (%) [5]: 31% and 40%
Population Normal (%) [5]: 91% and 94%
Population Pyknosed Nuclei (%) [5]: 12% and 23%
Population Tubulin-Different-Phenotype (%) [5]: 41% and 72%
Total Cell Count [5]: 167 and 143
Population Apoptotic (%) [6]: 78% and 61%
Population Fragmented Nuclei (%) [6]: 30% and 46%
Population Healthy Nuclei (%) [6]: 61% and 47%
Population Hoechst High Intensity Objects (%) [6]: 8% and 2%
Population Membrane Permeable-Phenotype (%) [6]: 0% and 7%
Population Mitochondria Different-Phenotype (%) [6]: 49% and 26%
Population Mitotic Cells (%) [6]: 21% and 38%
Population Normal (%) [6]: 91% and 97%
Population Pyknosed Nuclei (%) [6]: 8% and 6%
Population Tubulin-Different-Phenotype (%) [6]: 92% and 89%
Total Cell Count [6]: 187 and 299

Cc1cc(-c2ccc3c(c2)CC[C@H]3N2CC3(CCN(C(=O)Cc4cn5cc(C)sc5n4)CC3)C2)ncn1 [PF-5190457]
Population Apoptotic (%) [1]: 29% and 30%
Population Fragmented Nuclei (%) [1]: 16% and 18%
Population Healthy Nuclei (%) [1]: 71% and 46%
Population Hoechst High Intensity Objects (%) [1]: 4%
Population Membrane Permeable-Phenotype (%) [1]: 1% and 9%
Population Mitochondria Different-Phenotype (%) [1]: 5% and 0%
Population Mitotic Cells (%) [1]: 70%
Population Normal (%) [1]: 96% and 95%
Population Tubulin-Different-Phenotype (%) [1]: 24% and 48%
Total Cell Count [1]: 150 and 121
Population Apoptotic (%) [2]: 36% and 45%
Population Fragmented Nuclei (%) [2]: 17% and 20%
Population Healthy Nuclei (%) [2]: 63% and 55%
Population Hoechst High Intensity Objects (%) [2]: 4% and 1%
Population Membrane Permeable-Phenotype (%) [2]: 1% and 6%
Population Mitochondria Different-Phenotype (%) [2]: 5% and 4%
Population Mitotic Cells (%) [2]: 63% and 54%
Population Normal (%) [2]: 95% and 98%
Population Pyknosed Nuclei (%) [2]: 18% and 24%
Population Tubulin-Different-Phenotype (%) [2]: 38% and 56%
Total Cell Count [2]: 186 and 138
Population Fragmented Nuclei (%) [3]: 19% and 23%
Population Healthy Nuclei (%) [3]: 72% and 43%
Population Hoechst High Intensity Objects (%) [3]: 2% and 3%
Population Membrane Permeable-Phenotype (%) [3]: 1% and 5%
Population Mitochondria Different-Phenotype (%) [3]: 4% and 5%
Population Mitotic Cells (%) [3]: 45% and 84%
Population Normal (%) [3]: 97% and 96%
Population Tubulin-Different-Phenotype (%) [3]: 26% and 54%
Total Cell Count [3]: 141 and 126
Population Apoptotic (%) [4]: 44% and 53%
Population Fragmented Nuclei (%) [4]: 19% and 25%
Population Healthy Nuclei (%) [4]: 64% and 49%
Population Hoechst High Intensity Objects (%) [4]: 3% and 5%
Population Membrane Permeable-Phenotype (%) [4]: 0% and 1%
Population Mitochondria Different-Phenotype (%) [4]: 6% and 7%
Population Mitotic Cells (%) [4]: 55% and 46%
Population Normal (%) [4]: 96% and 94%
Population Pyknosed Nuclei (%) [4]: 16% and 25%
Population Tubulin-Different-Phenotype (%) [4]: 37% and 60%
Total Cell Count [4]: 180 and 134
Population Apoptotic (%) [5]: 78% and 34%
Population Fragmented Nuclei (%) [5]: 30% and 32%
Population Healthy Nuclei (%) [5]: 59% and 47%
Population Hoechst High Intensity Objects (%) [5]: 6% and 2%
Population Mitochondria Different-Phenotype (%) [5]: 2% and 6%
Population Normal (%) [5]: 93% and 97%
Population Pyknosed Nuclei (%) [5]: 9% and 20%
Population Tubulin-Different-Phenotype (%) [5]: 23% and 68%
Total Cell Count [5]: 157 and 132
Population Apoptotic (%) [6]: 63% and 62%
Population Fragmented Nuclei (%) [6]: 22% and 30%
Population Healthy Nuclei (%) [6]: 66% and 51%
Population Hoechst High Intensity Objects (%) [6]: 6% and 1%
Population Membrane Permeable-Phenotype (%) [6]: 0% and 5%
Population Mitochondria Different-Phenotype (%) [6]: 12% and 14%
Population Mitotic Cells (%) [6]: 36% and 37%
Population Normal (%) [6]: 93% and 98%
Population Pyknosed Nuclei (%) [6]: 10% and 18%
Population Tubulin-Different-Phenotype (%) [6]: 37% and 64%
Total Cell Count [6]: 192 and 135
